The source made the active and inactive calls. The calls are words filed in the database; no cut-off is given here.
Assays:
Format in all cases: cell-based
Homo sapiens [1] = species: Homo sapiens; assay: Agonist activity at full-length human PPARgamma/RXR expressed in HEK293T cells at 20 uM after 14 to 16 hrs in presence of 1 uM rosiglitazone by dual-glo luciferase reporter gene assay relative to rosiglitazone
Summary of the method: (§1)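 RXR:PPARγ heterodimer reporter assay run with reference PPARγ agonist rosiglitazone (1 μM) co-applied. Read-out is mean relative synergistic activation, from three independent experiments each run in duplicate.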

[2] = Agonist activity at full-length human RXR/LXR expressed in HEK293T cells at 20 uM after 14 to 16 hrs in presence of 1 uM T0901317 by dual-glo luciferase reporter gene assay relative to T0901317; settings: HEK-293T, read-out: Activity
Summary of the method: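 Synergy format: the test compound was co-applied with the partner-receptor reference agonist at 1 μM, either T0901317 (RXR:LXR) or rosiglitazone (RXR:PPARγ). Relative synergistic activation was derived from three independent experiments, each in duplicate; mean reported.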

Homo sapiens [3] = species: Homo sapiens; assay: Agonist activity at full-length human PPARgamma/RXR expressed in HEK293T cells at 10 uM after 14 to 16 hrs in presence of 1 uM rosiglitazone by dual-glo luciferase reporter gene assay relative to rosiglitazone; summary of the method: as §1
Homo sapiens [4] = species: Homo sapiens; assay: Agonist activity at full-length human PPARgamma/RXR expressed in HEK293T cells at 10 uM after 14 to 16 hrs by dual-glo luciferase reporter gene assay relative to untreated control
Summary of the method: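 RXR:PPARγ heterodimer reporter assay in HEK293T cells with test compound alone. Mean relative activation is taken versus 0.1% DMSO, from three independent experiments each run in duplicate.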

[5] = molecular target: T1, Retinoic acid receptor RXR-beta (Homo sapiens) (UniProt P28702); assay: Agonist activity at Gal4-LBD fused RXRbeta (unknown origin) expressed in HEK293T cells at 0.1 to 3 uM after 14 to 16 hrs in presence of RXR antagonist HX531 by dual-Glo luciferase reporter gene assay
T1 sequence (whole entry): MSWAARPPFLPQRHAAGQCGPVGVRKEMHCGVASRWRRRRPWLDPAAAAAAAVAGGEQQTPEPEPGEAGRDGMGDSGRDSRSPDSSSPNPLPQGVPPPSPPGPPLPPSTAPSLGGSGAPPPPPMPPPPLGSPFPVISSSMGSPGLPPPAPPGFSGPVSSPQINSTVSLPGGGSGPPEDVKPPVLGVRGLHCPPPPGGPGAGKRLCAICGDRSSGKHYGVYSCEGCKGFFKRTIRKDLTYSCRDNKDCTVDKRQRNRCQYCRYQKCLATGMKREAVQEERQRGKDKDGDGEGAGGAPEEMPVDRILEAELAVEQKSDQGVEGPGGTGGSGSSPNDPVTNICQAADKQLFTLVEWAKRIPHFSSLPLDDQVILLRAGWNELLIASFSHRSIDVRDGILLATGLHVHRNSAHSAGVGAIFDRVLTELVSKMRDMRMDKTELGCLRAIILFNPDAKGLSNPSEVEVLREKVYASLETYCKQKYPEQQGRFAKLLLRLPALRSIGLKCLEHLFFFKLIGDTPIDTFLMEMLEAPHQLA

[6] = molecular target: T2, Retinoic acid receptor RXR-alpha (Homo sapiens) (UniProt P19793); assay: Agonist activity at Gal4-LBD fused RXRalpha (unknown origin) expressed in HEK293T cells at 0.1 to 3 uM after 14 to 16 hrs in presence of RXR antagonist HX531 by dual-Glo luciferase reporter gene assay
T2 sequence (whole entry): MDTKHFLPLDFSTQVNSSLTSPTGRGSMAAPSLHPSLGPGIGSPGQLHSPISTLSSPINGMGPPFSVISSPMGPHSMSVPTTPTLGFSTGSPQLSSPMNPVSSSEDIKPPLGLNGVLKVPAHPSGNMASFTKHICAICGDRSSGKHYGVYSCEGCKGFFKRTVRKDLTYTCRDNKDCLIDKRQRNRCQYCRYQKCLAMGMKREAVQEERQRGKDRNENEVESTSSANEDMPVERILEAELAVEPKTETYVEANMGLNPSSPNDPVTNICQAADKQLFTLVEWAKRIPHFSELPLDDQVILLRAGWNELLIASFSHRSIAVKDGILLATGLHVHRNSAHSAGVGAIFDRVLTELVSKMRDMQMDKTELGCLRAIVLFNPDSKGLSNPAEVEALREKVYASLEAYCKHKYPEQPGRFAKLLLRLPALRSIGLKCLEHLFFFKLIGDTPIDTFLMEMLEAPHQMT

[7] = molecular target: T3, Retinoic acid receptor RXR-gamma (Homo sapiens) (UniProt P48443); assay: Agonist activity at Gal4-LBD fused RXRgamma (unknown origin) expressed in HEK293T cells at 0.1 to 3 uM after 14 to 16 hrs in presence of RXR antagonist HX531 by dual-Glo luciferase reporter gene assay
T3 sequence (whole entry): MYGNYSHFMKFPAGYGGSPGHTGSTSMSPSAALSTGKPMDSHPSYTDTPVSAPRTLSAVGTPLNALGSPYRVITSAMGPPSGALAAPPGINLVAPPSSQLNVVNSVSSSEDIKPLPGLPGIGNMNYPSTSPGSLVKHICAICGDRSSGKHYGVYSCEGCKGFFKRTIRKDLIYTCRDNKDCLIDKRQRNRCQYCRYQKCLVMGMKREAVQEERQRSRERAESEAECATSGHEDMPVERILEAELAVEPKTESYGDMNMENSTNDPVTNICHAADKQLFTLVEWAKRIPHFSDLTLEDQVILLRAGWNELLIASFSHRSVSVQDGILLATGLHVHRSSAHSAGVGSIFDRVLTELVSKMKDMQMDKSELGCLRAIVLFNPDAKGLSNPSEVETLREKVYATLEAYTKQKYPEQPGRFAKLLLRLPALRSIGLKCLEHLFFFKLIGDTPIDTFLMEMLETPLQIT

[8] = molecular target: T2, Retinoic acid receptor RXR-alpha (Homo sapiens); assay: Agonist activity at Gal4-LBD fused RXRalpha (unknown origin) expressed in HEK293T cells assessed as fold activation at 10 uM after 14 to 16 hrs by dual-Glo luciferase assay relative to untreated control
Summary of the method: (§2)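 Gal4-hybrid RXRα/β/γ reporter gene assays in HEK293T cells. Fold activation is the maximal fold activation versus 0.1% DMSO.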

[9] = molecular target: T3, Retinoic acid receptor RXR-gamma (Homo sapiens); assay: Agonist activity at Gal4-LBD fused RXRgamma (unknown origin) expressed in HEK293T cells assessed as fold activation at 10 uM after 14 to 16 hrs by dual-Glo luciferase assay relative to untreated control; summary of the method: as §2
[10] = molecular target: T2, Retinoic acid receptor RXR-alpha (Homo sapiens); assay: Agonist activity at Gal4-LBD fused RXRalpha (unknown origin) expressed in HEK293T cells at 10 uM after 14 to 16 hrs by dual-Glo luciferase assay

## Cc1cc(-c2ccc(C(=O)O)cc2)cc(C(C)(C)C)c1
Homo sapiens [1]
  Activity: 46%
[2]
  activity at 20 µM: 70%

## Cc1cc(-c2cc(C(F)(F)F)cc(C(F)(F)F)c2)ccc1CC(=O)O
Homo sapiens [3]
  Activity: 84%
Homo sapiens [4]
  Activity: 139%
[5]
  Activity: inactive
[6]
  Activity: inactive
[7]
  Activity: inactive

## Cc1cc(-c2cc(C(C)(C)C)cc(C(C)(C)C)c2)ccc1C(=O)O
[8]
  fold change (FC): 3
[9]
  fold change (FC): 1
[10]
  Activity: inactive
